Dynein transport: inhibitors of GR-EGFP nuclear translocation, primary screen, dynein cargo transport inhibitor project, imaging, high-content, 3617.4 mouse cells; 220,000 tested, 0.47% active; z-score, hits read low; test concentration mostly 20 µM; stimulated with dexamethasone, 1 µM; active compounds read low;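 active = plate z-score of nuclear minus cytoplasmic receptor signal below a set negative limit, without overly bright fluorescence or cell loss, cut at about -3.5 in these data, passing the limit was not always enough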;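 also: z-score of nuclear minus cytoplasmic ring GR-EGFP intensity difference per well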
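Schedule: 48 h induction, then 1 h compound, then 30 min agonist, 37 °C. Buffer or medium: tetracycline-free induction medium containing charcoal-stripped FBS. Reagent: 1.0 µM final dexamethasone stimulus. Evaluation: nuclear versus cytoplasmic GR-EGFP signal, averaged per well. Signal: high-content fluorescence imaging after fixation.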
Autophagy mod: autophagy modulators in MEF cells, primary screen, imaging, high-content, MEF GFP-LC3; AID 463193, 2010; calls only at 10 µM (by protocol); MEF GFP-LC3 puncta imaging; test concentration mostly 10 µM; 190,000 tested, 0.98% active;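 active = percentage of spot-positive cells more than 3 SD above its plate mean, without a fluorescence outlier flag or 80% toxicity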;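 also: spot-positive cell cutoff set from DMSO-treated cells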
L929 necroptosis: inhibitors of zVAD-triggered necroptosis, primary screen, L929 cells; L929 zVAD necroptosis rescue, ATP luminescence, 24 h; with zVAD 60 µM; 220,000 tested, 0.38% active; viability rescue, % at 10 µM; AID 1377, 2008;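 active = activation, scaled between plate controls, above about 75%, limit read from the data; inactive = activation under that limit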;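 also: 0% = zVAD with DMSO and 100% = DMSO alone without zVAD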
TNF necrop inh: inhibitors of TNF-alpha triggered necroptosis, primary screen, cell-based, Jurkat FADD-/-, single concentration | Jurkat FADD-/- TNF necroptosis rescue, ATP luminescence, 24 h; 0 = TNF only, 100 = no-TNF cells | activation (protection from cell death), % at 10 µM | 220,000 tested, 0.068% active;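 active = activation, meaning protection from cell death, of at least 50% relative to plate controls; inactive = activation below 50%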;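 also: necroptosis triggered by 40 ng/mL TNF-alpha added together with compound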
Mdm2 ligase inh: MDM2-luciferase reporter signal enhancers, primary screen, MDM2 E3 ligase inhibitor project, cell-based, luminescence, 1536-well; cell-based MDM2 ubiquitination luciferase reporter, 2 h; 0 = plate control, 100 = twice control, blank-subtracted; signal enhancement, % at 5 µM; 210,000 tested, 0.11% active;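 active = signal enhancement of 30% or more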;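 also: luminescence tracks abundance of the self-degrading MDM2-luciferase fusion protein; higher signal means inhibition of MDM2 E3 ligase activity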
Target sequence (Q00987 whole entry, looked up, the tested form may be a part): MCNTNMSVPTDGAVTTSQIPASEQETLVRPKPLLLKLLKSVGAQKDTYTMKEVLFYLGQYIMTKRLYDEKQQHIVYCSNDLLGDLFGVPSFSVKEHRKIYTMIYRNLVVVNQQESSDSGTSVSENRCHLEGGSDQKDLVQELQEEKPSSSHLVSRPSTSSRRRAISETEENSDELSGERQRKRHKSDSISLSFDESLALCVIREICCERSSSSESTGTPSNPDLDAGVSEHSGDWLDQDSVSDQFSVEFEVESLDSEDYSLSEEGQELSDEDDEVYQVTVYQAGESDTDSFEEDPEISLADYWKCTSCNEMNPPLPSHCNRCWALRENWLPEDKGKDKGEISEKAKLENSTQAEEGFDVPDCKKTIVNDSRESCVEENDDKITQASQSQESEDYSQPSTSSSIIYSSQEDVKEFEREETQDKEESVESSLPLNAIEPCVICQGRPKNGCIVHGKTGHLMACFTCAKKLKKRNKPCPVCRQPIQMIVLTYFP
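test system = mammalian cells stably expressing self-ubiquitinating, self-degrading MDM2 E3–luciferase fusion | quantity = 2000 cells/well | incubation = cell settling 4 h, compound treatment 2 h, both 37 °C | signal = luminescence with SteadyLite reagent, 15 min at room temperature | evaluation = % enhancement relative to plate controls after blank subtraction | benchmarks = plate controls and plate blanks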
Active calls of the source: *; i = inactive; nt = not tested or not shown; + = active, no number. Sampled rows, rich in hits. Any-hit rate of the full collection: about 1.8%.

SMILES	Dynein transport	Autophagy mod	L929 necroptosis	TNF necrop inh	Mdm2 ligase inh
C/C(=C/C(=O)O)C(=O)Nc1cccc(C(F)(F)F)c1	1.72	i	-0.3	0.8	-6.1
O=C(O)c1ccc2c(c1)N(Cc1ccccc1)C(=O)c1ccccc1S2	-0.0534	nt	-0.7	0.6	0.7
CCN(CC)c1ccc2c(Cl)c(Br)c(=O)oc2c1	-1.68	+	61.8	-20.4	-15.7
O=C(CN1CCN(Cc2ccccc2)CC1)N1N=CCC1c1ccccc1 (stereo unspecified)	0.144	i	8.1	9.3	-8.2
COc1ccc(N2C(=O)CC(Sc3nnc(-c4ccccc4)o3)C2=O)cc1 (stereo unspecified)	-4.12*	i	2.6	-26.8	-6.2
Cn1c(/C(C#N)=C/c2ccc(-c3ccc(S(N)(=O)=O)cc3)o2)nc2ccccc21	6.21	+	7.5	-4.4	-12.0
CCOc1ccccc1NC(=O)N1C2CCCC1CC(NC(=O)C1CC1)C2 (stereo unspecified)	0.457	+	0.5	-0.1	0.6
Cn1cnc([N+](=O)[O-])c1Sc1ncn[nH]1	-0.0445	nt	-1.2	-0.6	1.8
COc1ccc2nc(NC(=O)CS(=O)(=O)Cc3ccccc3)sc2c1	0.0941	+	1.9	0.9	-17.6
CC(=O)c1c(C)[nH]c(C(=O)CN2C(=O)NC(C)(c3ccc(C)cc3)C2=O)c1C (stereo unspecified)	-0.368	+	1.8	-2.5	-2.2
CN(CC(O)Cn1cnc2c1c(=O)n(C)c(=O)n2C)c1ccccc1 (stereo unspecified)	-0.413	+	5.9	-1.1	-1.5
O=C(CCS(=O)(=O)c1ccc(Br)cc1)N1CCN(c2ccccc2)CC1	-0.254	+	0.9	-0.1	-14.7
CCC12CN3CC(CC)(CN(C1)C3c1c(O)ccc3ccccc13)C2=O (stereo unspecified)	0.0657	+	0.9	-6.9	-19.8
COc1ccc(CC(=O)Nc2ccc(OC)nc2)cc1	-0.16	i	2.6	0.6	2.7
COC(=O)CN1C(=S)N(c2ccc(OC)cc2)C(=O)/C1=C/c1cccs1	-0.577	i	-0.1	0.4	-5.1
COc1cc(/C=C2\SC(=O)N(CCNC(=O)c3sc4cc(F)ccc4c3Cl)C2=O)cc(OC)c1OC	-1.63	+	-0.9	1.0	2.2
O=C1C2C3C=CC(CO)(O3)C2C(=O)N1c1ccccc1-c1ccccc1 (stereo unspecified)	-5.74*	i	0.7	0.8	-9.6
COc1ccc2nc(NC(=O)Cc3ccc(OC)c(S(=O)(=O)N4CCOCC4)c3)sc2c1	-0.101	i	91.9*	3.9	-20.9
C=CCOc1ccc(C2N3CC4(CC)CN2CC(CC)(C3)C4=O)cc1 (stereo unspecified)	-0.193	i	9.7	3.0	-1.7
O=C(Nc1cccnc1)c1ccc(COc2ccccc2Br)o1	-1.15	+	-0.8	-6.9	7.7
COc1cccc2sc(Nc3nnc(-c4cccs4)o3)nc12	1.03	+	14.1	-11.2	2.2
COc1ccc(C(=O)c2ccc(N3CCOCC3)c([N+](=O)[O-])c2)cc1	-0.546	i	-1.1	-3.9	-13.1
Oc1c(C(Nc2ccccn2)c2cccnc2)cc(Cl)c2cccnc12 (stereo unspecified)	-0.137	+	3.3	-7.6	4.0
c1ccc(OCCCCN2CCOCC2)cc1	0.324	i	0.5	-0.1	-9.3
Cc1ccc(OCC(=O)Nc2ccc(Cl)cc2)c(-n2nc3ccccc3n2)c1	0.115	+	0.2	-0.9	3.7
SMILES	Dynein transport	Autophagy mod	L929 necroptosis	TNF necrop inh	Mdm2 ligase inh
CCN1CCCC1CNC(=O)c1cc2c(-c3ccc(Cl)cc3)nn(C)c2s1 (stereo unspecified)	1.93	+	25.7	-0.5	-8.6
FC(F)(F)c1ccc2c(c1)N1CCCC1CN2 (stereo unspecified)	1.4	+	7.1	-3.6	-74.8
CC1(C(=O)Nc2nnc(C(C)(C)C)s2)Cc2ccccc2C(=O)O1 (stereo unspecified)	0.293	i	1.5	-0.8	-15.8
Cc1ccc[n+](CC(=O)Nc2cc(C(F)(F)F)ccc2Cl)c1	nt	i	-0.1	-2.8	-14.0
CC(SC#N)C(=O)C12CC3CC(CC(C3)C1)C2 (stereo unspecified)	-6.76*	i	1.8	-6.0	-6.6
CC(=C\c1ccccc1)/C=C1/SC(=S)N(CCC(=O)Nc2ccccn2)C1=O	-0.907	+	2.6	0.9	-8.6
Cc1cccc(C(=O)N2CCC(n3nnc4cc(F)ccc43)CC2)c1	-0.638	i	0.0	0.2	-17.6
Cn1c(NNC(=O)C2CCCCC2)cc(=O)n(C)c1=O	0.546	+	2.1	0.4	-3.3
CN(C)c1ccc(N/C(N)=N/c2nc(C(F)(F)F)cc(C(F)(F)F)n2)cc1	-0.424	i	1.9	0.3	-7.0
O=C(O)CNC(=S)N(Cc1ccccc1)Cc1cccnc1	-0.294	+	1.5	-0.4	-0.3
CCOc1cc(NC(=S)NCCCN2CCOCC2)c(OCC)cc1NC(=O)c1ccc(C)cc1	1.16	i	-1.6	4.5	-42.8
COc1cc(/C=N/NC(=S)NCCN2CCOCC2)cc(OC)c1O	-0.53	i	0.7	-0.6	-7.1
COc1cccc(C2=NOC(C(=O)N3CCN(C(=O)c4ccco4)CC3)C2)c1 (stereo unspecified)	0.224	i	77.1*	1.5	-4.7
O=C(Nc1cc(S(=O)(=O)N2CCCCC2)ccc1O)c1ccccc1NS(=O)(=O)c1ccc(F)cc1	-0.599	i	0.6	0.6	-10.7
COc1ccc(C(CNc2ccc(S(=O)(=O)N3CCCC3)cc2[N+](=O)[O-])N2CCCC2)cc1 (stereo unspecified)	2.61	+	-0.4	-4.8	-9.5
COc1ccc(NC(=S)NC(NC(=O)c2cccc3ccccc23)C(Cl)(Cl)Cl)c([N+](=O)[O-])c1 (stereo unspecified)	0.907	+	-0.4	-1.5	-12.2
CCc1ccc(N2C(=O)/C(=C/c3cccs3)N(CC(=O)OC)C2=S)cc1	-0.112	+	0.3	-3.8	4.9
CC(C(=O)Nc1cccnc1)C1Sc2ccccc2NC1=O (stereo unspecified)	-0.147	i	10.0	0.4	-2.0
COc1ccccc1N=C(C)C1=C(O)CC(c2ccccc2)CC1=O (stereo unspecified)	2.6	+	-1.1	-7.4	-8.1
Cc1ccc(NC(=O)CN(C)CC(=O)Nc2ccccc2Oc2ccccc2)cc1	0.885	+	-0.8	0.6	-13.0
C=CCN1C(=O)/C(=C2/Sc3ccc(OC)cc3N2C)SC1=NCc1ccccc1	0.0991	+	-0.8	-0.7	-20.8
CCN(CC)c1ccc2c(C)c(Cl)c(=O)oc2c1	-0.581	i	-0.1	0.4	nt
COc1ccc(CNC(=O)C/C(C)=N/NC(=O)COc2ccc(Br)cc2)cc1	1.24	i	-0.1	0.2	-7.7
CC(=O)N1c2ccccc2N(Cc2ccc(C)cc2C)C(=O)C1(C)C	-1.01	+	0.6	-7.1	-7.1

From PubChem BioAssay
